In ChEMBL document CHEMBL4190262, “Tuning of β-glucosidase and α-galactosidase inhibition by generation and in situ screening of a library of pyrrolidine-triazole hybrid molecules” (Eur J Med Chem, 2017):
Each block holds one compound with its values, some of them ahead of it. Activity calls are given as the source filed them. The rule behind the calls is not given here.

Key:
[1] = target: Beta-galactosidase (Escherichia coli) (UniProt Q8VNN2); experiment: Inhibition of Escherichia coli beta-galactosidase at 1 mM using p-nitrophenyl glycopyranoside preincubated for 5 mins followed by substrate addition measured after 20 mins by visible absorption spectroscopic method relative to control
Procedure, shortened: (§1)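 Test compound at 1 mM in well. Mix: 0.01–0.5 units/mL enzyme plus 10 mM p-nitrophenyl glycopyranoside (aqueous solution), buffered to the enzyme's optimal pH. Enzyme and inhibitor preincubated 5 min at rt. Substrate then added and incubated 20 min at 37 °C. Stopped with sodium borate (pH 9.8). p-Nitrophenolate read at 405 nm. Duplicates averaged.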

Bos taurus = species on record: Bos taurus; experiment: Inhibition of bovine kidney alpha-L-fucosidase at 1 mM using p-nitrophenyl glycopyranoside preincubated for 5 mins followed by substrate addition measured after 20 mins by visible absorption spectroscopic method relative to control; procedure, shortened: as §1
[2] = target: Alpha-galactosidase (Coffea arabica) (UniProt Q42656); experiment: Inhibition of coffee beans alpha-galactosidase at 1 mM using p-nitrophenyl glycopyranoside preincubated for 5 mins followed by substrate addition measured after 20 mins by visible absorption spectroscopic method relative to control; procedure, shortened: as §1
[3] = target: T1, Beta-galactosidase (Aspergillus oryzae) (UniProt B7VU80); experiment: Inhibition of Aspergillus oryzae beta-galactosidase at 1 mM using p-nitrophenyl glycopyranoside preincubated for 5 mins followed by substrate addition measured after 20 mins by visible absorption spectroscopic method relative to control; procedure, shortened: as §1
T1 sequence (whole entry): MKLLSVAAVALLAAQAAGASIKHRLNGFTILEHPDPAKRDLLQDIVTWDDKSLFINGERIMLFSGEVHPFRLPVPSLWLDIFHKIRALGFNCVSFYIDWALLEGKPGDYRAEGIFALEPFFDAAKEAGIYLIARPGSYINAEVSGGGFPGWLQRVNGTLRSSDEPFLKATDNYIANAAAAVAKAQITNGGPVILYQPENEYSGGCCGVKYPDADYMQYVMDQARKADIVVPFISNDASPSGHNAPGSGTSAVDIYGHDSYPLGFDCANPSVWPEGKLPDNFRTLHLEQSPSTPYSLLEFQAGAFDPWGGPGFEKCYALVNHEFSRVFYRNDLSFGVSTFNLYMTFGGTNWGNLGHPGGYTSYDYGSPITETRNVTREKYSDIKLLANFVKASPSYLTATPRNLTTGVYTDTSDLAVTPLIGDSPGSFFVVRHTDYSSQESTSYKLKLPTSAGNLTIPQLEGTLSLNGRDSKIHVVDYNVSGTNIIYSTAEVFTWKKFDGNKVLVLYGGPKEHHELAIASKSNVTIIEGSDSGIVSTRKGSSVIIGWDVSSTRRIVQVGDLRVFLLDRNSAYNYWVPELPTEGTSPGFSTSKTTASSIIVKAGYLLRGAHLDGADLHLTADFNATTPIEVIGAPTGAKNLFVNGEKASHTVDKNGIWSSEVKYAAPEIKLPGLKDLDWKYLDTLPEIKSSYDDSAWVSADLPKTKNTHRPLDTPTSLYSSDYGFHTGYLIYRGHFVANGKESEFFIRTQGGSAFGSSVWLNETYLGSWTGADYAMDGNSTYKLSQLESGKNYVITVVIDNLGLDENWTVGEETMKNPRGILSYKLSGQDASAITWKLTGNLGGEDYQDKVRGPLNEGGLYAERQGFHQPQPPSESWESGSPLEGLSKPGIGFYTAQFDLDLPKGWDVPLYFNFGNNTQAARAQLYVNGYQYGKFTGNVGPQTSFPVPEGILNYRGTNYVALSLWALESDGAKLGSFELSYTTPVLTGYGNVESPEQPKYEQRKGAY

Saccharomyces cerevisiae = experiment: Inhibition of yeast alpha glucosidase at 1 mM using p-nitrophenyl glycopyranoside preincubated for 5 mins followed by substrate addition measured after 20 mins by visible absorption spectroscopic method relative to control; procedure, shortened: as §1
Oryza sativa = experiment: Inhibition of rice alpha-glucosidase at 1 mM using p-nitrophenyl glycopyranoside preincubated for 5 mins followed by substrate addition measured after 20 mins by visible absorption spectroscopic method relative to control; procedure, shortened: as §1
Aspergillus niger = experiment: Inhibition of Aspergillus niger amyloglucosidase at 1 mM using p-nitrophenyl glycopyranoside preincubated for 5 mins followed by substrate addition measured after 20 mins by visible absorption spectroscopic method relative to control; procedure, shortened: as §1
Prunus dulcis [4] = experiment: Inhibition of almond beta-glucosidase at 1 mM using p-nitrophenyl glycopyranoside preincubated for 5 mins followed by substrate addition measured after 20 mins by visible absorption spectroscopic method relative to control; procedure, shortened: as §1
[5] = target: T2, Alpha-mannosidase (Canavalia ensiformis) (UniProt C0HJB3); experiment: Inhibition of jack bean alpha-mannosidase at 1 mM using p-nitrophenyl glycopyranoside preincubated for 5 mins followed by substrate addition measured after 20 mins by visible absorption spectroscopic method relative to control; procedure, shortened: as §1
T2 sequence (whole entry): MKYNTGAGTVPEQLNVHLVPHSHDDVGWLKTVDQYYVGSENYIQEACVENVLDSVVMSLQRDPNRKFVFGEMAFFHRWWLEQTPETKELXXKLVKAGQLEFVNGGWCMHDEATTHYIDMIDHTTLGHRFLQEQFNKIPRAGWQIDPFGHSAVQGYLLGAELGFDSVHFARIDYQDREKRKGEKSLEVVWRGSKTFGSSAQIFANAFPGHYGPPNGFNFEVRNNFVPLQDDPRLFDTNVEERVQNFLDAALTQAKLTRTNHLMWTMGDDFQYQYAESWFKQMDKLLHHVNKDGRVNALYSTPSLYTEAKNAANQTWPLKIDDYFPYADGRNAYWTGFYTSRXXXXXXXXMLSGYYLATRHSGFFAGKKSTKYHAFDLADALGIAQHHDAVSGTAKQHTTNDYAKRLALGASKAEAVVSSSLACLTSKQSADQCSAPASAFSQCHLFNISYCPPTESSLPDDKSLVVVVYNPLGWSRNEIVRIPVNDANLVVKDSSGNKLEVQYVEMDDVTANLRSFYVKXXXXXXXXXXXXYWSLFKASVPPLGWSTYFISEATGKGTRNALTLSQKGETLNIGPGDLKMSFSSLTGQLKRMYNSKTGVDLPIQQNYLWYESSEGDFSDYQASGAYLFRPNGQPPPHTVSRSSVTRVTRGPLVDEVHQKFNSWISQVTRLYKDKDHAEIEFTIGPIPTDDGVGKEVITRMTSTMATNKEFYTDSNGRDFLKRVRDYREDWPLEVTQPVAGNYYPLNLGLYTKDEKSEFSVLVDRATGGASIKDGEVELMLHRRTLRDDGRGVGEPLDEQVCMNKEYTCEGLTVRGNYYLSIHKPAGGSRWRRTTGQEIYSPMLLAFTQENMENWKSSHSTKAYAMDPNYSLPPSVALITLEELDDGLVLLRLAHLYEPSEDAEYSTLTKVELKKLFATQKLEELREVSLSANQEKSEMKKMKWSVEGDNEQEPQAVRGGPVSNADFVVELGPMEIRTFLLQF

Cornu aspersum = experiment: Inhibition of snail beta-mannosidase at 1 mM using p-nitrophenyl glycopyranoside preincubated for 5 mins followed by substrate addition measured after 20 mins by visible absorption spectroscopic method relative to control; procedure, shortened: as §1
Canavalia ensiformis = experiment: Inhibition of jack bean beta-N-acetylglucosaminidase at 1 mM using p-nitrophenyl glycopyranoside preincubated for 5 mins followed by substrate addition measured after 20 mins by visible absorption spectroscopic method relative to control; procedure, shortened: as §1
Prunus dulcis [6] = experiment: Inhibition of almond beta-glucosidase at 10 uM using p-nitrophenyl glycopyranoside preincubated for 5 mins followed by substrate addition measured after 20 mins by visible absorption spectroscopic method relative to control
Procedure, shortened: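 Crude click-reaction products screened in situ. Azide (final 15 mM) was reacted with each alkyne using sodium ascorbate/CuSO4 in tBuOH–H2O for 24 h at rt, then diluted with water. Tested at 10 μM per well, assuming quantitative conversion, against almond β-glucosidase at pH 5, 37 °C. p-Nitrophenyl glycoside read-out at 405 nm.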

Alpha-galactosidase (Coffea arabica), sequence (Q42656 16-378 limits assumed): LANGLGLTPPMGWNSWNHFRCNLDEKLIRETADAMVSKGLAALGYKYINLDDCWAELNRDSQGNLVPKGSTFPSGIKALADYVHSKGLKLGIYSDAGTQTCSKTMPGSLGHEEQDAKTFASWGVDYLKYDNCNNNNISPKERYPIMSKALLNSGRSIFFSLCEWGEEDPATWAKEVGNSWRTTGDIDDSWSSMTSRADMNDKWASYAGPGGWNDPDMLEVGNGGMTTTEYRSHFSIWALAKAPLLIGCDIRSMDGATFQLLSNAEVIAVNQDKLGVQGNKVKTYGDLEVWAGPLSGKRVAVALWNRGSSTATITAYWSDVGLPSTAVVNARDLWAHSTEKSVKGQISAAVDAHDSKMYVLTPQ
Beta-galactosidase (Escherichia coli), sequence (Q8VNN2 whole entry, looked up): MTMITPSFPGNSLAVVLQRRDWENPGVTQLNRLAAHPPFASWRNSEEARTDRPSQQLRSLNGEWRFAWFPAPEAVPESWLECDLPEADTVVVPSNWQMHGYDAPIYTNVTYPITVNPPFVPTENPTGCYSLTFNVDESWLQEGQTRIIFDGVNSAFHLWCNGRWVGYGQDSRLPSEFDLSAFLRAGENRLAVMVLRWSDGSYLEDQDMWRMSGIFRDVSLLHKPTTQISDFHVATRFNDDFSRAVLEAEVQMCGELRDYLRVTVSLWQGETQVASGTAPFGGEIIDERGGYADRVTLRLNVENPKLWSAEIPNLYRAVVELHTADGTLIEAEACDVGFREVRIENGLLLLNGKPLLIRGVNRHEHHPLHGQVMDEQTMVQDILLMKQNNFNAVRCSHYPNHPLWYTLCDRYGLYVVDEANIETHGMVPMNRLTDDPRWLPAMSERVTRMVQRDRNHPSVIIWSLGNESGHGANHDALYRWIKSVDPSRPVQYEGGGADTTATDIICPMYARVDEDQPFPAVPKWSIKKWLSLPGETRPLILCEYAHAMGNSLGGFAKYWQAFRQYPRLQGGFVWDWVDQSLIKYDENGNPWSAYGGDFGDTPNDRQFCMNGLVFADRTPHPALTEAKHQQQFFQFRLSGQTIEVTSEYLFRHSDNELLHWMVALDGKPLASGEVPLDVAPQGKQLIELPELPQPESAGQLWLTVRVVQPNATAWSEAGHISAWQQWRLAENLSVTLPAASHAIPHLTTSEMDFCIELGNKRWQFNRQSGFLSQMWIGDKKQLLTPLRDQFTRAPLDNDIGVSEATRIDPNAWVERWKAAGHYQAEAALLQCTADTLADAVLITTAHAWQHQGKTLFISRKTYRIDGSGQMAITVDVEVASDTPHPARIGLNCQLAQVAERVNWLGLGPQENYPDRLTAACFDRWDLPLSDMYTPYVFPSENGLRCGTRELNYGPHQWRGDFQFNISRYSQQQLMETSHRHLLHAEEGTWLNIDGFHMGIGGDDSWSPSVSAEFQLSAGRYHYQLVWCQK

SMILES: O[C@@H]1[C@@H](c2cn(Cc3ccccc3)nn2)NC[C@@H]1O
inhibition [1]: inactive | inhibition (Bos taurus): 21% | inhibition [2]: inactive | inhibition [3]: inactive | inhibition (Saccharomyces cerevisiae): inactive | inhibition (Oryza sativa): inactive | inhibition (Aspergillus niger): inactive | inhibition (Prunus dulcis [4]): inactive | inhibition [5]: 30% | inhibition (Cornu aspersum): inactive | inhibition (Canavalia ensiformis): inactive

SMILES: O[C@@H]1[C@H](O)CN[C@H]1Cn1cc(CC2CCCCC2)nn1
inhibition (Prunus dulcis [6]): inactive

SMILES: O=C(NC[C@@H]1NC[C@@H](O)[C@H]1O)c1ccccc1
inhibition [1]: inactive | inhibition (Bos taurus): 15% | inhibition [2]: inactive | inhibition [3]: inactive | inhibition (Saccharomyces cerevisiae): inactive | inhibition (Oryza sativa): inactive | inhibition (Aspergillus niger): inactive | inhibition (Prunus dulcis [4]): 79% | inhibition [5]: 71% | inhibition (Cornu aspersum): inactive | inhibition (Canavalia ensiformis): 17%

SMILES: O[C@@H]1[C@H](O)CN[C@H]1c1cn(Cc2ccccc2)nn1
inhibition [1]: inactive | inhibition (Bos taurus): 71% | inhibition [2]: inactive | inhibition [3]: inactive | inhibition (Saccharomyces cerevisiae): inactive | inhibition (Oryza sativa): inactive | inhibition (Aspergillus niger): inactive | inhibition (Prunus dulcis [4]): inactive | inhibition [5]: inactive | inhibition (Cornu aspersum): inactive | inhibition (Canavalia ensiformis): inactive

SMILES: Cc1ccc(S(=O)(=O)OCCOCCOCCOCCOCCOCCOCc2cn(C[C@@H]3NC[C@@H](O)[C@H]3O)nn2)cc1
inhibition (Prunus dulcis [6]): inactive

SMILES: OCc1ccc(-c2cn(C[C@@H]3NC[C@@H](O)[C@H]3O)nn2)cc1
inhibition (Prunus dulcis [6]): inactive

SMILES: O[C@H]1[C@@H](O)CN[C@@H]1Cn1cc(-c2ccccc2)nn1
inhibition [1]: inactive | inhibition (Bos taurus): inactive | inhibition [2]: inactive | inhibition [3]: inactive | inhibition (Saccharomyces cerevisiae): inactive | inhibition (Oryza sativa): inactive | inhibition (Aspergillus niger): inactive | inhibition (Prunus dulcis [4]): 49% | inhibition [5]: 60% | inhibition (Cornu aspersum): inactive | inhibition (Canavalia ensiformis): inactive

SMILES: O[C@@H]1[C@H](O)CN[C@H]1CNC(=S)Nc1ccccc1
inhibition [1]: inactive | inhibition (Bos taurus): inactive | inhibition [2]: 16% | inhibition [3]: inactive | inhibition (Saccharomyces cerevisiae): inactive | inhibition (Oryza sativa): inactive | inhibition (Aspergillus niger): 18% | inhibition (Prunus dulcis [4]): 74% | inhibition [5]: inactive | inhibition (Cornu aspersum): 45% | inhibition (Canavalia ensiformis): inactive

SMILES: COc1ccc2cc(-c3cn(C[C@@H]4NC[C@@H](O)[C@H]4O)nn3)ccc2c1
inhibition (Prunus dulcis [6]): inactive

SMILES: OCCOCCOCCOCCOCCOCCOCc1cn(C[C@@H]2NC[C@@H](O)[C@H]2O)nn1
inhibition (Prunus dulcis [6]): inactive

SMILES: O[C@@H]1[C@H](O)CN[C@H]1Cn1cc(C2(O)CCCCC2)nn1
inhibition (Prunus dulcis [6]): inactive

SMILES: [N-]=[N+]=NC[C@@H]1NC[C@@H](O)[C@H]1O
inhibition [1]: inactive | inhibition (Bos taurus): 33% | inhibition [2]: 44% | inhibition [3]: inactive | inhibition (Saccharomyces cerevisiae): inactive | inhibition (Oryza sativa): inactive | inhibition (Aspergillus niger): inactive | inhibition (Prunus dulcis [4]): inactive | inhibition [5]: 71% | inhibition (Cornu aspersum): inactive | inhibition (Canavalia ensiformis): inactive | inhibition (Prunus dulcis [6]): inactive

SMILES: O[C@@H]1[C@H](O)CN[C@H]1Cn1cc(COc2ccccc2)nn1
inhibition (Prunus dulcis [6]): inactive

SMILES: CN(Cc1ccccc1)Cc1cn(C[C@@H]2NC[C@@H](O)[C@H]2O)nn1
inhibition (Prunus dulcis [6]): inactive

SMILES: COc1ccc(-c2cn(C[C@@H]3NC[C@@H](O)[C@H]3O)nn2)cc1
inhibition (Prunus dulcis [6]): inactive

Results, then the compound that gave them:

inhibition (Prunus dulcis [6]): inactive
SMILES: Cc1oc(CO)cc1C(=O)NCc1cn(C[C@@H]2NC[C@@H](O)[C@H]2O)nn1

inhibition (Prunus dulcis [6]): inactive
SMILES: O=C(O)CCCc1cn(C[C@@H]2NC[C@@H](O)[C@H]2O)nn1

inhibition (Prunus dulcis [6]): inactive
SMILES: NCc1cn(C[C@@H]2NC[C@@H](O)[C@H]2O)nn1

inhibition (Prunus dulcis [6]): inactive
SMILES: OCCOCc1cn(C[C@@H]2NC[C@@H](O)[C@H]2O)nn1

inhibition (Prunus dulcis [6]): inactive
SMILES: O=C(NCc1cn(C[C@@H]2NC[C@@H](O)[C@H]2O)nn1)c1ccccc1

inhibition (Prunus dulcis [6]): inactive
SMILES: OCCCc1cn(C[C@@H]2NC[C@@H](O)[C@H]2O)nn1

inhibition (Prunus dulcis [6]): inactive
SMILES: OCc1cn(C[C@@H]2NC[C@@H](O)[C@H]2O)nn1

inhibition (Prunus dulcis [6]): inactive
SMILES: COC(=O)c1cn(C[C@@H]2NC[C@@H](O)[C@H]2O)nn1
